In ChEMBL document CHEMBL1135421, “2-(Anilinomethyl)imidazolines as alpha1 adrenergic receptor agonists: the discovery of alpha1a subtype selective 2'-alkylsulfonyl-substituted analogues” (J Med Chem, 2002):

Experiments:
[1] = biological target: T1, Alpha-1A adrenergic receptor (Homo sapiens) (UniProt P35348); test: Agonist potency at Alpha-1 adrenergic receptor assayed in rat-1 fibroblasts expressing human Alpha-1 adrenergic receptor; assay type: functional
T1 sequence (whole entry): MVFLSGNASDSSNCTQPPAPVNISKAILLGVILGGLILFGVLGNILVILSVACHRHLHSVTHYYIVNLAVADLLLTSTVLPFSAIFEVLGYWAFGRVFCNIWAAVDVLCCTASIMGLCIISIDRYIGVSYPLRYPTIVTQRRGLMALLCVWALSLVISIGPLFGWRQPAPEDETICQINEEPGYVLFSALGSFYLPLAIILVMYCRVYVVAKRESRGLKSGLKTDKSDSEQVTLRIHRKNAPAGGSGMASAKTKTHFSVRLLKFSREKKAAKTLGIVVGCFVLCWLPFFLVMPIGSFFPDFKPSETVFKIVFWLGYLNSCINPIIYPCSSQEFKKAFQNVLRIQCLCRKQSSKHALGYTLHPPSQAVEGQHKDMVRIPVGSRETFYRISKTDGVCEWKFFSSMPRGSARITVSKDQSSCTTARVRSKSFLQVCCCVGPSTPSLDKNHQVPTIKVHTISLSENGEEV
How it was run: (§1)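 Rat-1 fibroblasts expressing human α1a/α1b/α1d, grown in DMEM with 10% heat-inactivated FBS and 0.6 mg/mL G418, plated 6000 cells/well and cultured 48 h at 37 °C. Loaded 2 h at 37 °C with Calcium Green (4 μM), 0.2% pluronic acid and 2.5 mM probenecid in HEPES buffer pH 7.4. FLIPR read at room temperature: 10 s baseline, then 50 s after compound. 11-point curves as % of 40 μM phenylephrine response, top concentration typically 5 μM.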

[2] = biological target: T2, Alpha-2A adrenergic receptor (Homo sapiens, UniProt P08913); test: Affinity to human aAlpha-2A adrenergic receptor determined by radioligand binding techniques from chinese hamster ovary (CHO) cells; assay type: cell-based
T2 sequence (P08913 whole entry): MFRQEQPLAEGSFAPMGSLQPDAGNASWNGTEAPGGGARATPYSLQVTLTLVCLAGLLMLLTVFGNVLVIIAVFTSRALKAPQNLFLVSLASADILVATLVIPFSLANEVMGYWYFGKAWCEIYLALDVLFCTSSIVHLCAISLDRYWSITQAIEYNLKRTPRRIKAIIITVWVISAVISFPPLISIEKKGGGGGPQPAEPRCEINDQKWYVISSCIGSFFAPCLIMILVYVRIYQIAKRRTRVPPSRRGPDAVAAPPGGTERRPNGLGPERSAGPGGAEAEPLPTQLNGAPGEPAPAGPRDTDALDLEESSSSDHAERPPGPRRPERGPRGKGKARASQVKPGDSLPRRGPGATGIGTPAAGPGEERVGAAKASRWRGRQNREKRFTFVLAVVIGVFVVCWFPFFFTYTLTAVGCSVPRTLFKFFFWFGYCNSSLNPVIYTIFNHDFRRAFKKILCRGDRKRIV

[3] = biological target: T3, Alpha-1D adrenergic receptor (Homo sapiens) (UniProt P25100); test: Agonist potency at Alpha-1D adrenergic receptor assayed in rat-1 fibroblasts expressing human alpha1d; assay type: functional; how it was run: as §1
T3 sequence (whole entry): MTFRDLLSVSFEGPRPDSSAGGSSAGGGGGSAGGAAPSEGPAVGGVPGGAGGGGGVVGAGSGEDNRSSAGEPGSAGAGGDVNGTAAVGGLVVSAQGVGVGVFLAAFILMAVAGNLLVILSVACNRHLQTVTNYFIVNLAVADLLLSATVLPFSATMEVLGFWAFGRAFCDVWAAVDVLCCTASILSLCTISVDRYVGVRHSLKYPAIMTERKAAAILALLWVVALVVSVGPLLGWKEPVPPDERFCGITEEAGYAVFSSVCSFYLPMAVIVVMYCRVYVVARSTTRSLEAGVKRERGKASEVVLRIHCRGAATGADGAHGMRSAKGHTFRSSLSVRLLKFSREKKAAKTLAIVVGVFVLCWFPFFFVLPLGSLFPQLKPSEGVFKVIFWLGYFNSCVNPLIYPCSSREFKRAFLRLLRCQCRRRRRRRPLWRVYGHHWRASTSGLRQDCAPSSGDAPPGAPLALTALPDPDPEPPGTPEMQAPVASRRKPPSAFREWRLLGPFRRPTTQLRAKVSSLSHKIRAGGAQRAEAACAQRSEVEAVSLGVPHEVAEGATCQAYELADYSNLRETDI

[4] = biological target: T4, Alpha-2A adrenergic receptor (Homo sapiens) (UniProt P08913); test: Agonist potency at Alpha-2A adrenergic receptor assayed in CHO cells expressing human alpha-2a; assay type: functional, cell-based
T4 sequence (whole entry): T2 sequence (P08913 whole entry)

[5] = biological target: T5, Alpha-1B adrenergic receptor (Homo sapiens, UniProt P35368); test: Agonist potency at alpha-1b adrenoceptors assayed in rat-1 fibroblasts expressing human alpha-1b; assay type: functional; how it was run: as §1
T5 sequence (P35368 whole entry): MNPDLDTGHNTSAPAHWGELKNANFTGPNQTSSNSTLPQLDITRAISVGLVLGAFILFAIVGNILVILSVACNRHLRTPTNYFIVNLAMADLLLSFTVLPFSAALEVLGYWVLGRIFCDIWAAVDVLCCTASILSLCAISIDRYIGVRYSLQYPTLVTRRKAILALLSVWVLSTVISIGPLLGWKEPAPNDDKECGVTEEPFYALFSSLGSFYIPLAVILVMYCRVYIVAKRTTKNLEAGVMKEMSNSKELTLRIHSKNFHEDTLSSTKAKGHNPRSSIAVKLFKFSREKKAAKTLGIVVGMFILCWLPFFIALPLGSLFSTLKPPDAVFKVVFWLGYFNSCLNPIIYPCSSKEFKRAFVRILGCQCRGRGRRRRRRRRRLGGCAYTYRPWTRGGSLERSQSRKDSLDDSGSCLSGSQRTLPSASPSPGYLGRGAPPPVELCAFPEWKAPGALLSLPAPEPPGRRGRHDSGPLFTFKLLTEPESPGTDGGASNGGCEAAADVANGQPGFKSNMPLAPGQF

[6] = biological target: T2, Alpha-2A adrenergic receptor; test: Agonist potency at Alpha-2A adrenergic receptor assayed in CHO cells expressing human alpha 2a; assay type: functional, cell-based
[7] = biological target: T6, Alpha-1A adrenergic receptor (Homo sapiens, UniProt P35348); test: Agonist potency at Alpha-1A adrenoceptors assayed in rat-1 fibroblasts expressing human Alpha-1A; assay type: functional; how it was run: as §1
T6 sequence (P35348 whole entry): T1 sequence (whole entry)

[8] = biological target: T5, Alpha-1B adrenergic receptor; test: Agonist potency at alpha-1b adrenoceptors assayed in rat-1 fibroblasts expressing human Alpha-1B adrenergic receptor; assay type: functional
How it was run: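 Human α1a, α1b or α1d receptors expressed in Rat-1 fibroblasts (DMEM, 10% heat-inactivated FBS, 0.6 mg/mL G418). Cells were plated at 6000/well and grown 48 h at 37 °C. They were loaded 2 h at 37 °C with Calcium Green (4 μM), pluronic acid 0.2% and probenecid 2.5 mM in HEPES buffer pH 7.4, then read by FLIPR at room temperature: 10 s baseline, 50 s after compound. 11-point curves were expressed as % of the 40 μM phenylephrine response; top concentration typically 5 μM.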

CCCS(=O)(=O)c1ccccc1NCC1=NCCN1
pEC5 [1]: 7.16
Ki [2]: > 7.94 µM
pEC5 [3]: < 4
pEC5 [4]: < 5

CSc1ccccc1NCC1=NCCN1
EC50 [5]: 2.19 nM
EC50 [6]: 39.8 nM
EC50 [7]: 4.57 nM

CS(=O)(=O)c1cc(Cl)ccc1NCC1=NCCN1
EC50 [8]: > 100 µM
